According to ChEMBL document CHEMBL3813688, “Synthesis, antitumor activity and mechanism of action of novel 1,3-thiazole derivatives containing hydrazide-hydrazone and carboxamide moiety” (Bioorg Med Chem Lett, 2016):
In brackets after ≈: the same amount, converted by molar mass.

Key:
[1] = Cytotoxicity against human BCG823 cells assessed as cell growth inhibition at 20 ug/ml after 72 hrs by MTT assay; type: functional; settings: BCG823, 72 h, read-out: GI
HepG2 [2] = test: Cytotoxicity against human HepG2 cells assessed as cell growth inhibition at 20 ug/ml after 72 hrs by MTT assay; type: functional; settings: HepG2, 72 h, read-out: GI
[3] = tested on: MCF-7, HepG2, BGC-823, HeLa, A549 cancer cell lines (Homo sapiens); test: Cytotoxicity against human MCF-7, HepG2, BGC-823, HeLa and A549 cells assessed as cell growth inhibition at 20 ug/ml after 72 hrs by MTT assay; settings: read-out: GI
HeLa [4] = test: Cytotoxicity against human HeLa cells assessed as cell growth inhibition at 20 ug/ml after 72 hrs by MTT assay; type: functional; settings: read-out: GI
MCF7 [5] = test: Cytotoxicity against human MCF7 cells assessed as cell growth inhibition at 20 ug/ml after 72 hrs by MTT assay; type: functional; settings: MCF7, 72 h, read-out: GI
A549 [6] = test: Cytotoxicity against human A549 cells assessed as cell growth inhibition at 20 ug/ml after 72 hrs by MTT assay; type: functional; settings: A549, 72 h, read-out: GI
HeLa [7] = test: Cytotoxicity against human HeLa cells assessed as cell growth inhibition after 72 hrs by MTT assay; type: functional, cell-based
How it was run: (§1)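 MTT growth assay in human cancer lines (MCF-7, HepG2, BGC-823, HeLa, A549), 72 h after treatment; 5-fluorouracil as reference. IC50 (μg/mL) taken as concentration giving 50% growth inhibition versus untreated control.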

HepG2 [8] = test: Cytotoxicity against human HepG2 cells assessed as cell growth inhibition after 72 hrs by MTT assay; type: functional, cell-based; settings: HepG2, 72 h; how it was run: as §1
A549 [9] = test: Cytotoxicity against human A549 cells assessed as cell growth inhibition after 72 hrs by MTT assay; type: functional, cell-based; settings: A549, 72 h; how it was run: as §1
[10] = Cytotoxicity against human BCG823 cells assessed as cell growth inhibition after 72 hrs by MTT assay; type: functional, cell-based; settings: BCG823, 72 h; how it was run: as §1
MCF7 [11] = test: Cytotoxicity against human MCF7 cells assessed as cell growth inhibition after 72 hrs by MTT assay; type: functional, cell-based; settings: MCF7, 72 h; how it was run: as §1

Row | Structure (SMILES) | inhibition of growth at 20 µg/mL [1] [%] | inhibition of growth at 20 µg/mL (HepG2 [2]) [%] | inhibition at 72 h, 20 ug/ml [3] [%] | inhibition of growth at 20 µg/mL (HeLa [4]) [%] | inhibition of growth at 20 µg/mL (MCF7 [5]) [%] | inhibition of growth at 20 µg/mL (A549 [6]) [%] | IC50 (HeLa [7]) [µg/mL] | IC50 (HepG2 [8]) [µg/mL] | IC50 (A549 [9]) [µg/mL] | IC50 [10] [µg/mL] | IC50 (MCF7 [11]) [µg/mL]
1 | CCOC(=O)c1sc(NC)nc1C(F)(F)F | < 10 | < 10 | < 10 | < 10 | < 10 | < 10 | – | – | – | – | –
2 | CN(C(=O)NC(=O)c1ccc(C(F)(F)F)cc1)c1nc(C(F)(F)F)c(C(=O)N/N=C/c2ccc(C(F)(F)F)cc2)s1 | – | – | – | – | – | – | > 100 | > 100 | > 100 | > 100 | > 100
3 | CN(C(=O)NC(=O)c1ccc(Cl)cc1Cl)c1nc(C(F)(F)F)c(C(=O)N/N=C/c2ccccc2C(F)(F)F)s1 | – | – | – | – | – | – | 9 (≈ 14.7 µM) | 10.7 (≈ 17.4 µM) | 15.3 (≈ 25 µM) | 5.73 (≈ 9.36 µM) | 9.12 (≈ 14.9 µM)
4 | CN(C(=O)NC(=O)c1ccc(F)c(F)c1)c1nc(C(F)(F)F)c(C(=O)N/N=C/c2ccccc2C(F)(F)F)s1 | – | – | – | – | – | – | 9.24 (≈ 15.9 µM) | 10.4 (≈ 17.9 µM) | 6.96 (≈ 12 µM) | 3.66 (≈ 6.32 µM) | 8.21 (≈ 14.2 µM)
5 | CN(C(=O)NC(=O)c1ccccc1)c1nc(C(F)(F)F)c(C(=O)N/N=C/c2cccc([N+](=O)[O-])c2)s1 | – | – | – | – | – | – | 11.2 (≈ 21.6 µM) | 14.3 (≈ 27.5 µM) | 20.7 (≈ 39.7 µM) | 13.6 (≈ 26.1 µM) | 15.4 (≈ 29.6 µM)
6 | Cc1nc(N(C)C(=O)NC(=O)c2c(F)cccc2F)sc1C(=O)N/N=C/c1ccc(Cl)cc1Cl | – | – | – | – | – | – | – | 70 (≈ 133 µM) | – | – | –
7 | Cc1nc(N(C)C(=O)NC(=O)c2c(F)cccc2F)sc1C(=O)N/N=C/c1ccccc1F | – | – | – | – | – | – | – | > 100 | – | – | –
8 | CN(C(=O)NC(=O)c1ccc([N+](=O)[O-])cc1)c1nc(C(F)(F)F)c(C(=O)N/N=C/c2cccc(C(F)(F)F)c2)s1 | – | – | – | – | – | – | 4.12 (≈ 7 µM) | 4.73 (≈ 8.04 µM) | 5.42 (≈ 9.21 µM) | 1.67 (≈ 2.84 µM) | 4.39 (≈ 7.46 µM)
9 | Cc1nc(N(C)C(=O)NC(=O)c2c(F)cccc2F)sc1C(=O)N/N=C/c1ccccc1 | – | – | – | – | – | – | – | 54.3 (≈ 119 µM) | – | – | –
10 | CN(C(=O)NC(=O)c1cccc([N+](=O)[O-])c1)c1nc(C(F)(F)F)c(C(=O)N/N=C/c2ccccc2C(F)(F)F)s1 | – | – | – | – | – | – | 4.15 (≈ 7.05 µM) | 4.8 (≈ 8.16 µM) | 5.45 (≈ 9.26 µM) | 3.97 (≈ 6.75 µM) | 4.73 (≈ 8.04 µM)
11 | CN(C(=O)NC(=O)c1ccccc1F)c1nc(C(F)(F)F)c(C(=O)N/N=C/c2cccc(C(F)(F)F)c2)s1 | – | – | – | – | – | – | 19.1 (≈ 34.1 µM) | 20.3 (≈ 36.2 µM) | 19.4 (≈ 34.6 µM) | 16.3 (≈ 29.1 µM) | 20.5 (≈ 36.6 µM)
12 | COc1cc(/C=N/NC(=O)c2sc(N(C)C(=O)NC(=O)c3c(F)cccc3F)nc2C)cc(OC)c1OC | – | – | – | – | – | – | – | > 100 | – | – | –
13 | CCOC(=O)c1sc(NC)nc1C | < 10 | < 10 | < 10 | < 10 | < 10 | < 10 | – | – | – | – | –
14 | CN(C(=O)NC(=O)c1ccc(Cl)cc1Cl)c1nc(C(F)(F)F)c(C(=O)N/N=C/c2ccc([N+](=O)[O-])cc2)s1 | – | – | – | – | – | – | 5.12 (≈ 8.69 µM) | 6.85 (≈ 11.6 µM) | 6.44 (≈ 10.9 µM) | 2.13 (≈ 3.61 µM) | 6.74 (≈ 11.4 µM)
15 | CN(C(=O)NC(=O)c1ccc(Cl)cc1Cl)c1nc(C(F)(F)F)c(C(=O)N/N=C/c2ccc(C(F)(F)F)cc2)s1 | – | – | – | – | – | – | 7.99 (≈ 13 µM) | 12.4 (≈ 20.3 µM) | 9.4 (≈ 15.4 µM) | 3.08 (≈ 5.03 µM) | 8.42 (≈ 13.8 µM)
16 | CN(C(=O)NC(=O)c1ccccc1[N+](=O)[O-])c1nc(C(F)(F)F)c(C(=O)N/N=C/c2ccc([N+](=O)[O-])cc2)s1 | – | – | – | – | – | – | 18.4 (≈ 32.6 µM) | 25.2 (≈ 44.6 µM) | 17.6 (≈ 31.2 µM) | 15.7 (≈ 27.7 µM) | 21.2 (≈ 37.5 µM)
17 | CN(C(=O)NC(=O)c1c(F)cccc1F)c1nc(C(F)(F)F)c(C(=O)N/N=C/c2ccccc2C(F)(F)F)s1 | – | – | – | – | – | – | 19.6 (≈ 33.8 µM) | 26.1 (≈ 45 µM) | 17.9 (≈ 30.9 µM) | 16.9 (≈ 29.3 µM) | 20.4 (≈ 35.3 µM)
18 | Cc1nc(N(C)C(=O)NC(=O)c2c(F)cccc2F)sc1C(=O)N/N=C/c1ccc(C(F)(F)F)cc1 | – | – | – | – | – | – | 40.5 (≈ 77.2 µM) | > 100 | 60.4 (≈ 115 µM) | 65.5 (≈ 125 µM) | 30.6 (≈ 58.2 µM)
19 | CN(C(=O)NC(=O)c1cccc(C(F)(F)F)c1)c1nc(C(F)(F)F)c(C(=O)N/N=C/c2ccc(C(F)(F)F)cc2)s1 | – | – | – | – | – | – | 7.35 (≈ 12 µM) | 7.71 (≈ 12.6 µM) | 6.2 (≈ 10.1 µM) | 4.22 (≈ 6.9 µM) | 6.5 (≈ 10.6 µM)
20 | CN(C(=O)NC(=O)c1c(F)cccc1F)c1nc(C(F)(F)F)c(C(=O)N/N=C/c2cc(C(F)(F)F)cc(C(F)(F)F)c2)s1 | – | – | – | – | – | – | 5.62 (≈ 8.68 µM) | 6.28 (≈ 9.7 µM) | 17.3 (≈ 26.7 µM) | 5.28 (≈ 8.16 µM) | 6.85 (≈ 10.6 µM)
